Assay results: ChEMBL document CHEMBL2331178, “Novel pyridinone derivatives as non-nucleoside reverse transcriptase inhibitors (NNRTIs) with high potency against NNRTI-resistant HIV-1 strains” (J Med Chem, 2013)
Values belong to the compound of their own block, whether it stands above or below them.

Columns and labels:
[1] = molecular target: Human immunodeficiency virus type 1 reverse transcriptase (Human immunodeficiency virus 1, UniProt Q72547); assay: Inhibition of HIV1 reverse transcriptase after 1 hr by colorimetric assay
Method in brief: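 Purified recombinant wild-type RT with poly(rA)/oligo(dT)16 template-primer and serial inhibitor concentrations. Incubated 1 h at 37 °C. Incorporated biotin detected with streptavidin-alkaline phosphatase and PNPP (30 min, 37 °C), read colorimetrically.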

[2] = system: Human immunodeficiency virus 1; assay: Antiviral activity against Human immunodeficiency virus 1 SF33 infected in human TZM-bl cells assessed decrease in p24 level after 7 days by ELISA; assay type: functional, organism-based; details: Human immunodeficiency virus 1, SF33, TZM-bl, 168 h
[3] = Selectivity index, ratio of CC50 for human MT4 cells to EC50 for Human immunodeficiency virus 1 A17 infected in human MT4 cells; assay type: toxicity, cell-based; details: read-out: Ratio CC50/EC50
[4] = system: Human immunodeficiency virus 1; assay: Antiviral activity against Human immunodeficiency virus 1 SF33 infected in human MT4 cells assessed decrease in p24 level after 7 days by ELISA; assay type: functional, organism-based; details: Human immunodeficiency virus 1, SF33, MT4, 168 h
Method in brief: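 MT4 cells (4×10^4/well) infected with 200 TCID50 of HIV-1 for 2 h at 37 °C, then serial dilutions of compound added. After 7 days at 37 °C, p24 measured in a commercial ELISA.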

[5] = Cytotoxicity against human MT4 cells after 3 days by XTT assay; assay type: cell-based
Method in brief: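 Graded compound concentrations added to MT4 cells (5×10^4/well) for 3 days at 37 °C. CCK-8 reagent then added for 4 h at 37 °C to develop the XTT formazan product, and absorbance read at 450 nm. CC50 derived from percent cytotoxicity.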

[6] = system: Human immunodeficiency virus 1; assay: Antiviral activity against NNRTI-resistant Human immunodeficiency virus 1 A17 double mutant infected in human TZM-bl cells assessed decrease in p24 level after 7 days by ELISA; assay type: functional, organism-based; details: Human immunodeficiency virus 1, A17, TZM-bl, 168 h
[7] = system: Human immunodeficiency virus 1; assay: Antiviral activity against NNRTI-resistant Human immunodeficiency virus 1 A17 double mutant infected in human MT4 cells assessed decrease in p24 level after 7 days by ELISA; assay type: functional, organism-based; details: Human immunodeficiency virus 1, A17, MT4, 168 h
Method in brief: (§1)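 MT4 cells (4×10^4/well) were infected with 200 TCID50 HIV-1 and held 2 h at 37 °C, then serially diluted compound was added. […] The K103N and Y181C viruses came from transfecting RT-mutant plasmids into 293T/17 cells.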

[8] = Cytotoxicity against human TZM-bl cells; assay type: cell-based
[9] = Selectivity index, ratio of CC50 for human MT4 cells to EC50 for Human immunodeficiency virus 1 SF33 infected in human MT4 cells; assay type: toxicity, cell-based; details: read-out: Ratio CC50/EC50
[10] = Selectivity index, ratio of CC50 for human TZM-bl cells to EC50 for Human immunodeficiency virus 1 A17 infected in human TZM-bl cells; assay type: toxicity, cell-based; details: read-out: Ratio CC50/EC50
[11] = system: Human immunodeficiency virus 1; assay: Antiviral activity against NNRTI-resistant Human immunodeficiency virus 1 harboring reverse transcriptase Y181C mutation infected in human TZM-bl cells assessed decrease in p24 level after 7 days by ELISA; assay type: functional, organism-based; details: Human immunodeficiency virus 1, TZM-bl, 168 h
[12] = Selectivity index, ratio of CC50 for human TZM-bl cells to EC50 for Human immunodeficiency virus 1 SF33 infected in human TZM-bl cells; assay type: toxicity, cell-based; details: read-out: Ratio CC50/EC50
[13] = system: Human immunodeficiency virus 1; assay: Antiviral activity against NNRTI-resistant Human immunodeficiency virus 1 harboring reverse transcriptase K103N mutation infected in human MT4 cells assessed decrease in p24 level after 7 days by ELISA; assay type: functional, organism-based; details: Human immunodeficiency virus 1, MT4, 168 h; method in brief: as §1
[14] = system: Human immunodeficiency virus 1; assay: Antiviral activity against NNRTI-resistant Human immunodeficiency virus 1 harboring reverse transcriptase K103N mutation infected in human TZM-bl cells assessed decrease in p24 level after 7 days by ELISA; assay type: functional, organism-based; details: Human immunodeficiency virus 1, TZM-bl, 168 h
[15] = system: Human immunodeficiency virus 1; assay: Antiviral activity against NNRTI-resistant Human immunodeficiency virus 1 harboring reverse transcriptase Y181C mutation infected in human MT4 cells assessed decrease in p24 level after 7 days by ELISA; assay type: functional, organism-based; details: Human immunodeficiency virus 1, MT4, 168 h; method in brief: as §1
[16] = molecular target: Human immunodeficiency virus type 1 reverse transcriptase (Human immunodeficiency virus 1) (UniProt Q72547); assay: Ratio of TNK651 IC50 to compound IC50 for HIV1 reverse transcriptase
[17] = molecular target: Human immunodeficiency virus type 1 reverse transcriptase (Human immunodeficiency virus 1) (UniProt Q72547); assay: Ratio of nevirapine IC50 to compound IC50 for HIV1 reverse transcriptase

Compound: CCOC(=O)c1c(OC2C(C)CCCC2C)cc(Cc2ccccc2)[nH]c1=O (mixture of isomers)
IC50 [1]: 37100 nM

Compound: CC1CCCCC1Oc1cc(CCc2ccccc2)[nH]c(=O)c1Br (mixture of isomers)
EC50 [2]: 92 nM
selectivity ratio [3]: 23
EC50 [4]: 3 nM
CC50 at 72 h [5]: 100000 nM
EC50 [6]: > 10000 nM
EC50 [7]: 4320 nM
CC50 [8]: 83100 nM
selectivity ratio [9]: 33400
selectivity ratio [10]: < 8
IC50 [1]: 650 nM

Compound: CC1CCCCC1Oc1cc(Cc2ccccc2)[nH]c(=O)c1 (mixture of isomers)
IC50 [1]: 59300 nM

Compound: CC(C)c1c(Cc2ccccc2)n(COCc2ccccc2)c(=O)[nH]c1=O
EC50 [2]: 22 nM
selectivity ratio [3]: < 8
EC50 [11]: > 10000 nM
selectivity ratio [12]: 2990
EC50 [13]: 2400 nM
EC50 [14]: > 10000 nM
EC50 [6]: > 10000 nM
EC50 [7]: > 10000 nM
CC50 [8]: 65800 nM
EC50 [15]: > 10000 nM
selectivity ratio [10]: < 6
IC50 [1]: 88 nM

Compound: CCOC(=O)c1c(OC2CCCCCC2)cc(Cc2ccccc2)[nH]c1=O
IC50 [1]: > 100000 nM

Compound: CC(C)c1c(O[C@H]2CCCC[C@@H]2C)cc(CCc2ccccc2)[nH]c1=O (racemic)
EC50 [2]: 9 nM
selectivity ratio [3]: > 3330
Ratio IC50 [16]: 29
EC50 [4]: 4 nM
EC50 [11]: 63 nM
CC50 at 72 h [5]: > 300000 nM
selectivity ratio [12]: > 33300
EC50 [13]: 18 nM
EC50 [14]: 75 nM
EC50 [6]: 139 nM
EC50 [7]: 90 nM
Ratio IC50 [17]: 1480
CC50 [8]: > 300000 nM
EC50 [15]: 190 nM
selectivity ratio [9]: > 75000
selectivity ratio [10]: 2160
IC50 [1]: 3 nM

Compound: CCOC(=O)c1c(OC2CCCC2)cc(Cc2ccccc2)[nH]c1=O
IC50 [1]: > 100000 nM

Compound: CC(C)c1c(OC2CCCCC2C)cc(CCc2ccccc2)[nH]c1=O (mixture of isomers)
EC50 [2]: 36 nM
selectivity ratio [3]: 73
EC50 [4]: 7 nM
CC50 at 72 h [5]: 201000 nM
selectivity ratio [12]: 3180
EC50 [6]: 600 nM
EC50 [7]: 2760 nM
CC50 [8]: 114000 nM
selectivity ratio [9]: 28800
selectivity ratio [10]: 191
IC50 [1]: 10 nM

Compound: CCOC(=O)c1c(OC2CCCCC2)cc(Cc2ccccc2)[nH]c1=O
IC50 [1]: 81000 nM

Compound: COc1ccc(Cc2cc(OC3CCCCC3C)c(C(C)C)c(=O)[nH]2)cc1 (mixture of isomers)
EC50 [2]: 5 nM
selectivity ratio [3]: 155
EC50 [4]: 6 nM
CC50 at 72 h [5]: 74500 nM
selectivity ratio [12]: 26500
EC50 [6]: > 10000 nM
EC50 [7]: 479 nM
CC50 [8]: 132000 nM
selectivity ratio [9]: 12400
selectivity ratio [10]: < 13
IC50 [1]: 33 nM

Compound: CC1CCCCC1Oc1cc(Cc2ccccc2)[nH]c(=O)c1Br (mixture of isomers)
IC50 [1]: 1210 nM

Compound: CC1CCCCC1Oc1cc(CCc2ccccc2)[nH]c(=O)c1I (mixture of isomers)
EC50 [2]: 53 nM
selectivity ratio [3]: > 1070
EC50 [4]: 17 nM
EC50 [11]: 296 nM
CC50 at 72 h [5]: > 300000 nM
selectivity ratio [12]: > 5660
EC50 [13]: 17 nM
EC50 [14]: 100 nM
EC50 [6]: 978 nM
EC50 [7]: 281 nM
CC50 [8]: > 300000 nM
EC50 [15]: 170 nM
selectivity ratio [9]: > 17600
selectivity ratio [10]: 307
IC50 [1]: 150 nM

Compound: CC(C)c1c(OC2CCCCC2C)cc(Cc2ccc(Cl)cc2)[nH]c1=O (mixture of isomers)
EC50 [2]: 23 nM
selectivity ratio [3]: 8
EC50 [4]: 10 nM
CC50 at 72 h [5]: 84000 nM
selectivity ratio [12]: 4720
EC50 [6]: > 10000 nM
EC50 [7]: 10400 nM
CC50 [8]: 109000 nM
selectivity ratio [9]: 8400
selectivity ratio [10]: < 10
IC50 [1]: 160 nM

Compound: CCOC(=O)c1c(OC2CC(C)CC(C)(C)C2)cc(Cc2ccccc2)[nH]c1=O (mixture of isomers)
IC50 [1]: > 100000 nM

Compound: Cc1ccc(Cc2cc(OC3CCCCC3C)c(C(C)C)c(=O)[nH]2)cc1 (mixture of isomers)
EC50 [2]: 57 nM
selectivity ratio [3]: < 11
EC50 [4]: 6 nM
CC50 at 72 h [5]: 112000 nM
selectivity ratio [12]: 1740
EC50 [6]: > 10000 nM
EC50 [7]: > 10000 nM
CC50 [8]: 99000 nM
selectivity ratio [9]: 18700
selectivity ratio [10]: < 9
IC50 [1]: 59 nM

Compound: Cc1ccnc2c1NC(=O)c1cccnc1N2C1CC1 [NEVIRAPINE]
EC50 [2]: 190 nM
EC50 [11]: > 10000 nM
EC50 [13]: > 10000 nM
EC50 [14]: > 10000 nM
EC50 [6]: > 10000 nM
EC50 [7]: > 10000 nM
CC50 [8]: 204000 nM
EC50 [15]: > 10000 nM

Compound: CC(C)c1c(O[C@H]2CCCC[C@H]2C)cc(CCc2ccccc2)[nH]c1=O (racemic)
EC50 [2]: 136 nM
selectivity ratio [3]: < 8
EC50 [4]: 68 nM
CC50 at 72 h [5]: 87900 nM
selectivity ratio [12]: 1390
EC50 [6]: > 10000 nM
EC50 [7]: > 10000 nM
CC50 [8]: 189000 nM
selectivity ratio [9]: 1290
selectivity ratio [10]: < 18
IC50 [1]: 1310 nM

Compound: CC(C)c1c(OC2CCCCC2C)cc(Cc2ccc(F)cc2)[nH]c1=O (mixture of isomers)
EC50 [2]: 26 nM
selectivity ratio [3]: < 6
EC50 [4]: 23 nM
CC50 at 72 h [5]: 64600 nM
selectivity ratio [12]: 2860
EC50 [6]: > 10000 nM
EC50 [7]: > 10000 nM
CC50 [8]: 74500 nM
selectivity ratio [9]: 2810
selectivity ratio [10]: < 7
IC50 [1]: 130 nM

Further lines, results first:

IC50 [1]: > 100000 nM
Compound: CCOC(=O)c1c(OC2CCCCC2C)cc(CCc2ccccc2)[nH]c1=O (mixture of isomers)

IC50 [1]: 410 nM
Compound: CC(C)c1c(OC2CCCCC2C)cc(Cc2ccccc2)[nH]c1=O (mixture of isomers)

IC50 [1]: 32900 nM
Compound: CCOC(=O)c1c(OC2CCC(C)CC2)cc(Cc2ccccc2)[nH]c1=O (mixture of isomers)

IC50 [1]: > 100000 nM
Compound: CCOC(=O)c1c(OC2CCCCC2Cl)cc(Cc2ccccc2)[nH]c1=O (mixture of isomers)

IC50 [1]: 19800 nM
Compound: CCOC(=O)c1c(OC2CCCC(C)C2)cc(Cc2ccccc2)[nH]c1=O (mixture of isomers)

IC50 [1]: 590 nM
Compound: CC1CCCCC1Oc1cc(Cc2ccccc2)[nH]c(=O)c1I (mixture of isomers)

IC50 [1]: 5290 nM
Compound: CCOC(=O)c1c(OC2CCCCC2C)cc(Cc2ccccc2)[nH]c1=O (mixture of isomers)

IC50 [1]: 73500 nM
Compound: CCOC(=O)c1c(OC2CC(C)CC(C)C2)cc(Cc2ccccc2)[nH]c1=O (mixture of isomers)
